These results are taken from ChEMBL document CHEMBL4715824, “Chemical Proteomic Characterization of a Covalent KRASG12C Inhibitor” (ACS Med Chem Lett, 2018).

Assay [1] is filed under the species Homo sapiens. The assay is described as follows: Covalent inhibition of GDP bound His-tagged KRAS G12C/C51L/C80L/C118S mutant (1 to 169 residues) (unknown origin) expressed in Escherichia coli assessed as enzyme-compound adduct formation at Cys12 residue by measuring ratio of Kinact/Ki measured up to 20 mins by mass spectrometry analysis. To be noted: time min <=20. In short, it runs like this: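 KRAS G12C was held fixed at 2 μM and incubated with varying compound concentrations. Fraction of covalent Cys12 adduct over time was measured by intact-protein LC-MS, and kinact/KI was calculated from these kinetic data.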

Assay [2] deals with GTPase KRas (Homo sapiens, UniProt P01116, G12C). Kind of assay: Covalent binding affinity to KRAS G12C mutant at Cys12 residue in human NCI-H358 cells assessed as reduction of log2 H/L ratio for tryptic peptide […] incubated for 4 hrs followed by cell lysis and subsequently labelled with light thiol probe N-((S)-18-iodo-11-isopropyl-10,13,17-trioxo-3,6-dioxa-9,12,16-triazaoctadecyl)-6-((4R,5S)-5-methyl-2-oxoimidazolidin-4-yl)hexanamide and heavy thiol probe 4 for 1 hr under dark conditions followed by tryptic digestion for overnight and measured by ABPP target occupancy based UHPLC Q-SIM MS analysis. In short, it runs like this:
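Target occupancy: H358 cells were treated 4 h with DMSO, 0.08, 0.4, 2 or 10 μM, each paired with DMSO controls, in duplicate. Lysates were labelled heavy (treated) or light (control) with thiol probe, combined, trypsinized and streptavidin-enriched. The LVVVGAC*GVGK peptide pair was measured by UHPLC Q-SIM, with AUC H/L as occupancy. Each point averaged four MS injections, and IC50 came from the concentration-response curve.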

For assay [3], the target named is Fatty acid-binding protein 5 (Homo sapiens) (UniProt Q01469). The assay is described as follows: Covalent binding affinity to FABP5 at Cys67 residue in human NCI-H358 cells assessed as log2 H/L ratio at 10 uM pretreated for 3 hrs followed by N-(((6S,7R)-7-(4-chloro-3-fluorophenyl)-1,4-oxazepan-6-yl)methyl)-2-hydroxyacetamide treatment for 3 hrs by competitive TMT click chemistry pull-down experiment based LC-MS/MS analysis. Type of assay: cell-based. To be noted: time 6.0 hrs. In short, it runs like this: (§1)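 H358 cells were pretreated with DMSO (n = 3) or 10 μM compound for 3 h, then 2 μM alkyne probe was added for another 3 h. Cells were lysed, clicked onto azide-agarose resin, digested, TMT-labelled and pooled. The pool was fractionated by high-pH HPLC and each fraction run twice by 60 min low-pH nano LC-MS/MS. Readout was log2 compound/DMSO normalized reporter intensity, with a least-squares means test and FDR adjustment.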

Assay [4] addresses T1, Retinaldehyde dehydrogenase 3 (Homo sapiens) (UniProt P47895).
T1 sequence (whole entry): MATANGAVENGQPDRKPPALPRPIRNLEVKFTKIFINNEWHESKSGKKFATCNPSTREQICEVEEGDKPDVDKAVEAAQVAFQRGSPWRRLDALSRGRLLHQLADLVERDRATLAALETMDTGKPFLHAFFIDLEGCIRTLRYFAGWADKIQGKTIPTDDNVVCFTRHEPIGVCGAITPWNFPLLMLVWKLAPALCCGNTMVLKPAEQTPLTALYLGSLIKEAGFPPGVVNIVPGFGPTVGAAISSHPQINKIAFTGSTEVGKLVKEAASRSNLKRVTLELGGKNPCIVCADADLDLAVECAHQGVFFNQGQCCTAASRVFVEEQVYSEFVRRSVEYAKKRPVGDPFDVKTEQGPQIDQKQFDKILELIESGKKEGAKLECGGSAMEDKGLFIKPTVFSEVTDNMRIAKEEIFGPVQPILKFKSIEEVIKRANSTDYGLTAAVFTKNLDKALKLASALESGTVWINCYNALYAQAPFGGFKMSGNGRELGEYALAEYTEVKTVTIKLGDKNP
The assay is described as follows: Covalent binding affinity to ALDH1A3 at Cys52 residue in human NCI-H358 cells assessed as log2 H/L ratio at 10 uM pretreated for 3 hrs followed by N-(((6S,7R)-7-(4-chloro-3-fluorophenyl)-1,4-oxazepan-6-yl)methyl)-2-hydroxyacetamide treatment for 3 hrs by competitive TMT click chemistry pull-down experiment based LC-MS/MS analysis. To be noted: time 6.0 hrs. Type of assay: cell-based. In short, it runs like this: as §1

Turning to `C=CC(=O)N1CCN(c2ncnc3c(F)c(-c4c(O)cccc4F)c(Cl)cc23)CC1`, the Ratio in assay [1] was 501 M⁻¹ s⁻¹; in assay [3] it was -1.3; in assay [4] it was -1.1. For the same compound, the IC50 in assay [2] was 1800 nM.
